Activity calls are given as the source filed them. The rule behind the calls is not given here.
Tests used:
[1] = Plasma concentration in PMA-stimulated C57BL6 mouse neutrophil degranulation model at 100 mg/kg, po after 20 mins; type: ADME, organism-based
[2] = molecular target: T1, Myeloperoxidase (Homo sapiens) (UniProt P05164); assay: Reversible inhibition of human MPO peroxidase activity at 50 to 250 nM preincubated for up to 30 mins followed by H2O2 addition and 2 to 10 times compound dilution measured at 30 secs time interval for 5 mins by amplex red reagent based fluorescence assay
T1 sequence (whole entry): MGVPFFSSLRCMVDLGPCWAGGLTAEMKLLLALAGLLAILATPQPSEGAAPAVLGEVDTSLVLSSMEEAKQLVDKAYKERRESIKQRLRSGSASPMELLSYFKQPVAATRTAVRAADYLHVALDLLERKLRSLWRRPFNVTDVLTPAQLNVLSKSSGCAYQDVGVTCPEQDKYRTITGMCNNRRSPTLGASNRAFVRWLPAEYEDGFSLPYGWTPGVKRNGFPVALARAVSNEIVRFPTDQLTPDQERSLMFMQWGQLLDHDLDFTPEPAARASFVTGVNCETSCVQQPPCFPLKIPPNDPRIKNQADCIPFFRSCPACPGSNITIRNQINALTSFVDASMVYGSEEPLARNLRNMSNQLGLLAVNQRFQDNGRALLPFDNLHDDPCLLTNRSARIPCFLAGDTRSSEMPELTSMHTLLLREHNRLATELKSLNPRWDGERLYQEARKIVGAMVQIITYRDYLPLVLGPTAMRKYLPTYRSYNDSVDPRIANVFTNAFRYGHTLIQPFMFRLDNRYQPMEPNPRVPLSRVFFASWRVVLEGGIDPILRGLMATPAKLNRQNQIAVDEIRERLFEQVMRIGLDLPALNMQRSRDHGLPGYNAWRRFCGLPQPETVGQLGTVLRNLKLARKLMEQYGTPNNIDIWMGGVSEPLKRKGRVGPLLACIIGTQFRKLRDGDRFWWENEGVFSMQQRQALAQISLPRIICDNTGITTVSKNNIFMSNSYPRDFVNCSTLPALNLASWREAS
Method in brief: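 20 nM MPO in phosphate buffer with 100 nM H2O2 and inhibitor at 2–10-fold enzyme concentration. Controls: 0.2% DMSO, irreversible hydrazide. Aliquots taken after 2, 10, 20 and 30 min and passed through a G50 spin column. 5 µL flow-through assayed by Amplex Red; initial rate gave % activity remaining versus control. Also run with 100 mM NaCl and 150 µM L-methionine.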

[3] = molecular target: Cytochrome P450 3A4 (Homo sapiens, UniProt P08684); assay: Inhibition of CYP3A4 (unknown origin); type: ADME
[4] = Ratio of plasma concentration in PMA-stimulated C57BL6 mouse neutrophil degranulation model at 30 mg/kg, po after 20 mins to in vitro IC50 for MPO in PMA-stimulated human neutrophils; type: ADME, organism-based; conditions: in vivo
[5] = tested on: Mus musculus; assay: In vivo inhibition of MPO in PMA-stimulated C57BL6 mouse neutrophil degranulation model assessed as reduction in HOCl production at 30 mg/kg, po pretreated for 20 mins followed by PMA stimulation and measured after 2 mins by luminol chemiluminescence assay relative to control; type: functional
Method in brief: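 C57Bl6 mice dosed orally 30 mpk or vehicle 20 min before retro-orbital PMA 0.62 mg/kg; blood drawn 2 min after PMA and held on ice; 100 μL blood mixed with luminol, chemiluminescence read kinetically 25 min at 37 °C, HOCl production rate calculated.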

[6] = molecular target: Cytochrome P450 2C9 (Homo sapiens, UniProt P11712); assay: Inhibition of CYP2C9 (unknown origin); type: ADME
[7] = molecular target: T2, Cytochrome P450 2B6 (Homo sapiens, UniProt P20813); assay: Inhibition of CYP2B6 (unknown origin); type: ADME
T2 sequence (P20813 whole entry): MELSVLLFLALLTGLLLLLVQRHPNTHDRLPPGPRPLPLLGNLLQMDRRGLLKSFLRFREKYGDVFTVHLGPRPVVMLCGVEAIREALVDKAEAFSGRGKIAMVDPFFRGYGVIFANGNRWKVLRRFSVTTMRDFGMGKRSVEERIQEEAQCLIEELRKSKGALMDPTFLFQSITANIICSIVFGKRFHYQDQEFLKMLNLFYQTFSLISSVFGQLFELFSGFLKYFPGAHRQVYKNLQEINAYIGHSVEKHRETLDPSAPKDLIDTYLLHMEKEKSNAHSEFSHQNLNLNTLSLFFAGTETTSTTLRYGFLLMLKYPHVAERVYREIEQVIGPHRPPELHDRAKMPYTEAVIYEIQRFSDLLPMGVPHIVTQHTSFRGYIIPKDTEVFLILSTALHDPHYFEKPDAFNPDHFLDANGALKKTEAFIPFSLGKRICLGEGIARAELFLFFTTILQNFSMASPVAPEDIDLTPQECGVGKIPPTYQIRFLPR

Sequence of Cytochrome P450 3A4 (P08684 whole entry): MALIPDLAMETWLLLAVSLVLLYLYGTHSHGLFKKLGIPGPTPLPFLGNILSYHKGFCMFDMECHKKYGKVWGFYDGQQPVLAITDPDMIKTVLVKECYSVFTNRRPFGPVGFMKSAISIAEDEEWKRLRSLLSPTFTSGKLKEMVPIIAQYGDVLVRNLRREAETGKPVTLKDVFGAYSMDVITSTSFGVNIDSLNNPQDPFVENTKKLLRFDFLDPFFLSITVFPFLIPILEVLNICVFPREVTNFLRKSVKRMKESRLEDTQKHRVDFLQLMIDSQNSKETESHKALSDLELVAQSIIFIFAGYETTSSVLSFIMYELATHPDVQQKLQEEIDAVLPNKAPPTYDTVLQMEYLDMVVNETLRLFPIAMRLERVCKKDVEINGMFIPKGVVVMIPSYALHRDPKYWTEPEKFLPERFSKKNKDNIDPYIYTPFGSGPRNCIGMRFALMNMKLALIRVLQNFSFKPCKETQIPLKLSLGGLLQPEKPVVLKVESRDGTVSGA
Sequence of Cytochrome P450 2C9 (P11712 whole entry): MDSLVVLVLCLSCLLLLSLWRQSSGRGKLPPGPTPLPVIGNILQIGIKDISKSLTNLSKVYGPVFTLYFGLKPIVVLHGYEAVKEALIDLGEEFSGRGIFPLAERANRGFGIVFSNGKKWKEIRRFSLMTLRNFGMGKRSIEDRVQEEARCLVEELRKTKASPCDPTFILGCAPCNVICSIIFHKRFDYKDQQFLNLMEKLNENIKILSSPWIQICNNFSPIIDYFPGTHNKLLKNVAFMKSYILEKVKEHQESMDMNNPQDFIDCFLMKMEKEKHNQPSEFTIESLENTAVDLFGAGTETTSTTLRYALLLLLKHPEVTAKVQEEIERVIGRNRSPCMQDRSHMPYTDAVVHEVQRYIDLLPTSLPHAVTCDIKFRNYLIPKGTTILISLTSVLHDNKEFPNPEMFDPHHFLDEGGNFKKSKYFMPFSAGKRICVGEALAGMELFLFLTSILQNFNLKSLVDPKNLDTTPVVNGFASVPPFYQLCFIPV

| concentration at 20 min [1] [µM] | inhibition [2] | IC50 [3] [µM] | Ratio [4] | IC50 [6] [µM] | IC50 [7] [µM] | Structure (SMILES) | inhibition in vivo at 30 mg/kg [5] [%] |
| --- | --- | --- | --- | --- | --- | --- | --- |
| 460 | Active | 14 | 36 | – | – | Nc1nc(OCc2ccccc2)c2[nH]nnc2n1 | 50 |
| – | – | – | – | < 0.1 | < 0.1 | Nc1ccc(Oc2cc(Cl)c(Cl)cc2Cl)cn1 | – |
